Key:
[1] = target: T1, Androgen receptor (Rattus norvegicus) (UniProt P15207); assay: In vitro relative binding affinity for rat Androgen receptor
T1 sequence (whole entry): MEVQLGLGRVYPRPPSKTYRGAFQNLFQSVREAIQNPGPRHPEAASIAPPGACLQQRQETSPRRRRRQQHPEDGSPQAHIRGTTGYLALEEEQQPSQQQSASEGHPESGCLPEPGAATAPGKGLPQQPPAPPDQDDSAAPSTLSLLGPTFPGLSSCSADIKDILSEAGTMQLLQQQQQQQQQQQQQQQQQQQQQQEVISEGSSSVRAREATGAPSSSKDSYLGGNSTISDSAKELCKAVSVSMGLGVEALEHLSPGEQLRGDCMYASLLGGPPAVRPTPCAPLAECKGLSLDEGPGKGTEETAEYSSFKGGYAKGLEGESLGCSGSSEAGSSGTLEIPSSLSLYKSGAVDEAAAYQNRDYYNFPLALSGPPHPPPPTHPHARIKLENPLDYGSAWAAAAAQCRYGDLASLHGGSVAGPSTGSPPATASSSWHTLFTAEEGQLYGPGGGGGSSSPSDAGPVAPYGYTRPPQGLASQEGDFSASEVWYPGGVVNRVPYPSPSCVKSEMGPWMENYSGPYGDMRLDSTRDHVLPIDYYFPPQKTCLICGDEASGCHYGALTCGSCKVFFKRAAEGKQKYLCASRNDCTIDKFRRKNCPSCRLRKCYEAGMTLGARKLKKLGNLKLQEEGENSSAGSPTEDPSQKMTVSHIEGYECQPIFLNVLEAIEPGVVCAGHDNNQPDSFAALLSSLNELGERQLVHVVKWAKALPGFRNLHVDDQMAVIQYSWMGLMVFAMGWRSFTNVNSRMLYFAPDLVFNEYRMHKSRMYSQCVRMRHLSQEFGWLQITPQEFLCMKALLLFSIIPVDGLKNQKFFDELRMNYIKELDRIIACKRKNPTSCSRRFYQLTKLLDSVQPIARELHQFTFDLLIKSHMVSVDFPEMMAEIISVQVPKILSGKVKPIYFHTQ

[2] = Partition coefficient (logP); assay type: physicochemical; conditions: octanol/water
[3] = target: T1, Androgen receptor (Rattus norvegicus); assay: Inhibition of anti-androgenic activity in vivo on groups of five rats treated with seven daily subcutaneous doses of testosterone propionate at 200 ug/kg
[4] = target: T1, Androgen receptor (Rattus norvegicus); assay: In vitro relative binding affinity for rat androgen receptor
[5] = target: T1, Androgen receptor (Rattus norvegicus); assay: Anti-androgenic activity in vivo on groups of five rats treated with seven daily oral doses of testosterone propionate at 200 ug/kg; assay type: functional, organism-based; conditions: in the assay text read “seven daily subcutaneous doses” for “seven daily oral doses”
Summary of the method: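 Male rats, five per group, castrated at 24 days of age, then given testosterone propionate 200 µg/kg subcutaneously daily for seven days. Antiandrogen was given orally, daily, over the same seven days. Rats were killed 24 h after the last dose and seminal vesicles weighed. Percent inhibition of testosterone-stimulated weight was taken against a running castrate control, and ED50 was read from the dose-response curve.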

Compound | logP [2] | relative binding affinity (RBA) [4] | other results
CC(O)(CF)C(=O)Nc1ccc([N+](=O)[O-])c(C(F)(F)F)c1 (configuration not stated) | 3.5 |  | relative binding affinity (RBA) [1]: 5.9
Cc1c(C(C)(O)C(F)(F)F)[nH]c2ccccc12 (configuration not stated) |  | 6.7 | inhibition [3]: 33%
CC(C)(O)C(=O)Nc1ccc([N+](=O)[O-])cc1 | 1.61 |  | 
CN(C(=O)C(C)(C)O)c1ccc([N+](=O)[O-])c(C(F)(F)F)c1 | 3.06 |  | 
CC(=O)C(O)(/C=C/c1ccc(Cl)c(Cl)c1)C(F)(F)F (configuration not stated) |  | 0.4 | 
NC(=O)CC(O)(/C=C/c1ccc(Cl)c(Cl)c1)C(F)(F)F (configuration not stated) |  | 0.5 | ED50 [5]: 2.5 mg/kg
CC(O)(C(=O)Nc1ccc([N+](=O)[O-])c(C(F)(F)F)c1)C(F)(F)F (configuration not stated) | 3.21 |  | 
OC(/C=C/c1ccc(Cl)c(Cl)c1)(CCl)C(F)(F)F (configuration not stated) |  | 1.8 | ED50 [5]: 2 mg/kg
CC(C)(O)C(=O)Nc1ccc([N+](=O)[O-])c(C(F)(F)F)c1 [HYDROXYFLUTAMIDE] | 2.7 | 2.1 | 
CC(C)(O)C(=O)Nc1ccc(Cl)cc1 | 2 |  | 
CC(O)(C(=O)Nc1ccc([N+](=O)[O-])c(C(F)(F)F)c1)C(F)F (configuration not stated) | 3.76 |  | 
CC(C(=O)Nc1ccc([N+](=O)[O-])c(C(F)(F)F)c1)C(F)(F)F (configuration not stated) | 3.71 |  | 
N#CCC(O)(/C=C/c1ccc(Cl)c(Cl)c1)C(F)(F)F (configuration not stated) |  | 3.6 | ED50 [5]: 2.5 mg/kg
CC(C)C(=O)Nc1ccc([N+](=O)[O-])c(C(F)(F)F)c1 [FLUTAMIDE] | 3.35 |  | 
CC(O)(/C=C/c1ccc(Cl)c(Cl)c1)C(F)(F)F (configuration not stated) |  |  | relative binding affinity (RBA) [1]: < 0.2
OC(/C=C/c1ccc(Cl)c(Cl)c1)(C(F)(F)F)C(F)(F)F |  | < 0.2 | 
